From ChEMBL document CHEMBL4513216, “Probing the Open Global Health Chemical Diversity Library for Multistage-Active Starting Points for Next-Generation Antimalarials” (ACS Infect Dis, 2020)

assay: Toxicity liver stage against HepG2, at 10uM; type: cell-based; parameters: test concentration 10 uM, cell line HepG2-A16-CD81EGFP; details: human, HepG2-A16-CD81EGFP cells; read-out: INHIBITION
Method in brief: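 Uninfected HepG2-A16-CD81EGFP cells, 3 × 10^3 per well, 1536-well, plated on prespotted compound at 10 μM final, parasite-free screening media added to match infected plates; puromycin 10 μM positive, DMSO 0.5% negative; run in parallel with 48 h PbLuc assay at 37 °C, 5% CO2; viability by CellTiter-Glo luminescence, normalized to controls.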

SMILES	cytotoxicity at 10 µM [%]
Cn1c2ccccc2c2ncn(CCCN3CCOCC3)c(=O)c21	18.3
CC(=O)c1ccc(C(=O)NCCCOC(C)c2ccccc2)s1 (stereo unspecified)	-14.1
Cc1ccc2c(c1)nc1n2[C@@H](CNC(=O)c2cncnc2)COC1	5.6
Cc1ccc(-c2cn3c(n2)CO[C@@H](CNCc2cnn(C)c2)C3)cc1	-1.23
COCCN1CC(O)CN(C(=O)c2ccc(SC)cc2)CC1=O (stereo unspecified)	-0.53
CC(C)COC(=O)N1CC(=O)N(CCCc2ccccc2)CC(O)C1 (stereo unspecified)	0.853
COCCNC(=O)CCN1C(=O)CC2(CCCC2)C1=O	2.34
COc1ccc(-c2n[nH]c(C)c2CC(=O)NCCN2CCOCC2)cc1	-13.4
CCCc1cc(=O)n(CC(=O)NC(C)C)c(-n2nc(C)cc2C)n1	2.74
CC(C)(C)c1csc(CN2CCN(S(=O)(=O)c3cccnc3)CC2)n1	3.21
CS(=O)(=O)N1CCOC2(CCN(c3ncccn3)CC2)c2ccccc21	-1.52
CCC(CC)CN1C[C@@H]2OCCN(Cc3cnn(C)c3)[C@@H]2C1	-144
O=C(NCC1CC1)C1CN(C(=O)c2cnccn2)CC12CCOCC2 (stereo unspecified)	8.27
c1ccc(N2CCCC3(CCN(Cc4nccs4)C3)C2)nc1 (stereo unspecified)	6.94
CCN(Cc1nonc1C)C(=O)Cn1nc(C(F)(F)F)cc1C1CC1	1.45
CS(=O)(=O)Nc1cnn(Cc2cccc(Cl)c2)c1	-2.44
Cc1nc(NC2CC2)c2c(n1)c(C)nn2C	-3.79
COc1ccc(CNc2cc3[nH]c(O)nc3cc2C)cc1	18.1
CCN(CC)C(=O)c1ccn(COc2ccccc2)n1	-0.911
Cc1nccnc1C1CCN(C(=O)C(C)C)CC1	3.25
CC(C)N1CCOC(c2cc(CCO)[nH]n2)C1 (stereo unspecified)	1.47
Cn1nccc1C(=O)N1Cc2ccccc2OC2(CCOCC2)C1	-24.7
CC(=O)N1CCN(c2cc(C3CN(C(C)=O)CCO3)nc(C)n2)CC1 (stereo unspecified)	-22.8

SMILES	cytotoxicity at 10 µM [%]
COc1ccc(-c2cccc(CC3(C(=O)O)CCOCC3)c2)cc1	-34.3
NC(=O)C1(CCCc2ccccn2)CCCN(Cc2ncc[nH]2)C1 (stereo unspecified)	-0.00173
CNC(=O)c1ccc(C2CN(C(=O)c3cnn(C)c3)CCO2)nc1 (stereo unspecified)	-24.2
O=C(Cn1cccnc1=O)NC(Cc1ccsc1)c1nccs1 (stereo unspecified)	-4.44
Cc1n[nH]c(C)c1NC(=O)CCc1cccc(C2CCCN(C)C2)n1 (stereo unspecified)	-6.19
O=C(C1CCC1)N1CCCC(c2cccc(-n3ccnc3)n2)C1 (stereo unspecified)	-1.28
CCN1CCN(Cc2c(-c3ccco3)[nH]c3ncccc23)CC1	-5.91
Cc1ncsc1-c1nnc(C2CCN(Cc3ccccc3Cl)CC2)o1	-6.86
CN1CCC2(CC1)Cc1ccccc1CN(C(=O)CN)C2	-1.63
COc1ccc(SC(C)C(=O)N2CCC(NC(=O)C3CC3)CC2)cc1 (stereo unspecified)	-9.11
CC(C(=O)N(C)Cc1ccc(Br)o1)n1cncn1 (stereo unspecified)	5.87
CNC(=O)C(CC(C)C)NC(=O)c1cccc(-c2nc(C)cs2)c1 (stereo unspecified)	14.5
O=C(NCCO)Nc1c(F)cccc1Oc1ccccc1	1.36
CC(=O)NCCC(=O)NC(C)c1sc(-c2ccccc2F)nc1C (stereo unspecified)	7.92
CCCc1nc(CN(C)CCOc2ccccc2)cs1	-8.53
Cc1c(NC(C)C(C)C)cccc1C(=O)NCc1cnn(C)c1 (stereo unspecified)	27
COCCN1CCC(NC(=O)Nc2cccc(F)c2)C1 (stereo unspecified)	-0.898
COc1c(C(=O)NCC(C)Sc2ccccc2)c(C)nn1C (stereo unspecified)	12.1
Cc1cnn(C2CN(CC(O)c3ccccc3)C2)c1 (stereo unspecified)	-2.55
CC(C)c1ncncc1C(=O)NCCN1CCCC1	-9.91
CCN(Cc1ccco1)C(=O)NCC(c1cccs1)N(C)C (stereo unspecified)	16.3
CC(=O)Nc1nc(C(=O)NCCOc2cccc(F)c2)cs1	7.9
O=C(Cn1cnnn1)Nc1ccc(F)cc1OCC1CC1	5.38

SMILES	cytotoxicity at 10 µM [%]
CCc1nc(CSC2CCCN(c3cnn(C)c3)C2=O)cs1 (stereo unspecified)	14.1
O=C(NCc1cscn1)NC1CCN(c2ncccc2Cl)C1 (stereo unspecified)	-1.24
Cc1ccc(CCc2nc(C3CCOC3)no2)o1 (stereo unspecified)	3.04
CCC(C)NC(=O)Nc1ccc(CN2CCOC2=O)cc1 (stereo unspecified)	10.5
COc1ccc(NC(C)C(=O)N2CCN(c3ncccn3)CC2)cn1 (stereo unspecified)	-4.71
Cc1ccc(N2CCC3(CC2)CC(OCC(=O)N(C)C)CO3)nn1 (stereo unspecified)	-7.59
O=C1CN(CC2CC2)Cc2nc(NCc3ccccc3)sc21	-12.3
CN1CC2(CCN(C(=O)c3coc4c3C(=O)CCC4)C2)OC1=O (stereo unspecified)	-2.36
CCC(O)C1CCN(C(=O)Nc2nc(-c3ccccc3)ns2)CC1 (stereo unspecified)	-130
CC(C)N(Cc1nc(-c2cccs2)no1)CC1CCC(=O)N1 (stereo unspecified)	-0.475
CNCC(=O)N[C@H]1CN(c2nc(C)c3c(n2)CCCC3)C[C@@H]1C1CC1	13.2
COc1c(F)cc(CN2CCCC3(CC2)CNC(=O)O3)cc1Cl (stereo unspecified)	0.465
Cc1ccc(C)c2c(O)cc(CNCC(N)=O)nc12	-3.35
CSCC(=O)N1CCCC(CCC(=O)N(C)CCc2ccccn2)C1 (stereo unspecified)	-3.09
Cc1cc(C)n(C2CN(C(=O)Cn3c(C)cc(=O)c4ccccc43)C2)n1	-5.56
O=C1[C@@H]2CN(c3ncnc4sccc34)C[C@]2(C(=O)O)CN1CC1CC1	0.977
Cn1cc(CN2CCC[C@]3(C(=O)O)CN(c4cnccn4)CC[C@@H]23)cn1	-0.226
COc1ccc(-c2ccnc(N)c2)c(C)c1	6.63
CCn1cc(CN2CCCCC2CCn2ccnc2C)cc1C#N (stereo unspecified)	-3.09
CCc1ccc(C2c3nc[nH]c3CCN2Cc2nccn2CC)nc1 (stereo unspecified)	-0.123
CN(CCO)Cc1nnc(C2CCN(C(=O)c3ccccn3)CC2)n1C	0.5
CC(=O)NCCNc1cc(C)nc2cc(C)nn12	-6.91
Cc1nc(N(C)CCN(C)C)c2cnn(C)c2n1	4.63

SMILES	cytotoxicity at 10 µM [%]
CCCN1CCN(C(=O)Cc2cccnc2)[C@H]2CS(=O)(=O)C[C@H]21	-8.26
CCC(NC1CSCCSC1)c1ccc(S(C)(=O)=O)cc1 (stereo unspecified)	-8.06
Cc1ccc(C)c2c(O)cc(CNCc3ccc(S(N)(=O)=O)cc3)nc12	-9.06
COCCN(C)CC(=O)N1CCCC2(CCC(=O)N(CC3CC3)C2)C1 (stereo unspecified)	0.502
COCc1noc(Cn2ccc3ncccc3c2=O)n1	1.56
CNCc1cc(F)ccc1Oc1ccc(F)cc1	-1
Cc1noc(C(C)C)c1C(=O)NCc1ccc(N(C)C)c(F)c1	1.17
COC(=O)C(NC(=O)C1CCCC1)c1cc(F)ccc1F (stereo unspecified)	5.67
Cc1cc(C)c(CNC(=O)NCC(O)c2ccc(Cl)cc2)c(=O)[nH]1 (stereo unspecified)	-7.03
Cc1cc(C)c(CNC(=O)NCc2cc(F)cc(F)c2)c(=O)[nH]1	-4.98
CC(C)(C)c1ncc(C(=O)NCCNC(=O)c2ccc(O)cc2)s1	45.3
CN(C)c1cc(C(=O)N2CCCN(Cc3nccn3C)CC2)ccn1	-1.56
COc1ccccc1C(NCc1ccc(SC)cc1)c1nccn1C (stereo unspecified)	-11.6
O=C(CCCNc1ncccn1)Nc1cc(C(F)(F)F)c[nH]c1=O	-1.34
Cc1nccc(C(=O)N2CCCN(Cc3nccn3C(C)C)CC2)n1	-10.2
Cc1nc(C)n(C2CCCN(C(=O)c3cc(C4CC4)on3)C2)n1 (stereo unspecified)	-3.87
Cc1nc(C)n(CC2CCCN2CC(=O)Nc2c(C)n[nH]c2C)n1 (stereo unspecified)	-7.66
N#Cc1cccnc1N1CCCN(C(=O)CCn2cccn2)CC1	2.81
COc1cccc(CNCc2ccc(NC(=O)NC(C)C)cc2)c1	-11.1
Cc1ccc(CNC(=O)Cc2c(C)nc3c(c2C)c(=O)[nH]n3C)cc1	-8.6
CCc1nnsc1C(=O)N1CCCN(Cc2ccc(C)cc2)CC1	-4.28
CN(C)Cc1nc(C(C)(C)NC(=O)C2CC(=O)N(CC3CC3)C2)no1 (stereo unspecified)	-5.9
CCOc1cc(C)nc(N2CCN(C(=O)c3ccnn3C)CC2)n1	-4.37

SMILES	cytotoxicity at 10 µM [%]
Cc1ccc(NC(=O)C2CSCN2C(=O)c2cnn(C)c2)c(C)c1 (stereo unspecified)	-3.97
CCOC(=O)NC(C(=O)NCc1ccc(N2CCCCC2)nc1)C(C)C (stereo unspecified)	-6.09
Cc1nc(N)c2ccc(C3CCCCN3)nc2n1 (stereo unspecified)	-0.05
O=C(O)C1(Cc2cccc(-c3cccs3)c2)CCCNC1 (stereo unspecified)	4.43
O=C(NCc1ccco1)[C@@]12CCO[C@@H]1CCN(C1CCC1)C2	12.3
CN(C)Cc1cn2c(n1)CN(CC1CCCC1)CC2	-149
CN(C)CCN1CC[C@@H]2O[C@@H](COCC(=O)N3CCCC3)CC[C@@H]21	-1.78
Cc1cccc(CN2C[C@H](OCc3csc(C)n3)[C@H]3COC[C@H]32)n1	3.22
Cc1cccc(CN2Cc3[nH]nc(COCCO)c3C2)n1	0.442
Cc1noc(C)c1CN1CCN(Cc2ccncc2)c2ncccc2C1	5.51
Cc1cccc(CO[C@@H]2C[C@H]3CN(c4ncccn4)CCN3C2)n1	1.39
COc1ccc(-c2ccnc(C3CCNCC3)c2)cc1	-41.4
c1cn2c(n1)CN(C1CCOCC1)CC(CN1CCCC1)C2 (stereo unspecified)	-0.123
O=C(c1ccco1)N1CCc2ncnc(Oc3cccnc3)c2CC1	-2.86
CCOC1CC2(CCN(Cc3cccn3C)CC2)C1	-149
COc1ccc(CN2CCC[C@@H]3CN(C(=O)c4ccco4)C[C@@H]32)cc1	1.44
COCC(=O)N1CCc2c(nnn2C)C1COCCN1CCCC1 (stereo unspecified)	11.6
Cn1cc(CN2CCC3(CCCN3Cc3cccnc3)CC2)cn1	2.43
CC(C)N(C)Cc1cncc2c1CCN(C(=O)c1ccc[nH]1)C2	3.73
